Reference: ChEMBL document CHEMBL1671666, “Anti-human immunodeficiency virus activity, cross-resistance, cytotoxicity, and intracellular pharmacology of the 3'-azido-2',3'-dideoxypurine nucleosides” (Antimicrob Agents Chemother, 2009)
Structures can show the parent of a compound that is named as a salt.

Legend:
[1] = biological target: Human immunodeficiency virus type 1 reverse transcriptase (Human immunodeficiency virus 1) (UniProt Q72547); experiment: Ratio of Kpol to Kd for HIV1 reverse transcriptase
In short: (§1)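 Pre-steady-state rapid quench with purified WT HIV-1 RT. Quenched with 0.5 M EDTA between 10 ms and 30 min. Products resolved on 7 M urea-16% polyacrylamide gels. Gives kpol and Kd; selectivity = (kpol/Kd)dNTP/(kpol/Kd)NRTI-TP. At least three independent experiments, mean ± SD.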

[2] = biological target: Human immunodeficiency virus type 1 reverse transcriptase (Human immunodeficiency virus 1, UniProt Q72547); experiment: Binding affinity to HIV1 reverse transcriptase; in short: as §1
[3] = biological target: Human immunodeficiency virus type 1 reverse transcriptase (Human immunodeficiency virus 1) (UniProt Q72547); experiment: Selectivity, ratio of Kpol to Kd for dATP to Kpol to Kd for compound at HIV1 reverse transcriptase; in short: as §1
[4] = biological target: Human immunodeficiency virus type 1 reverse transcriptase (Human immunodeficiency virus 1) (UniProt Q72547); experiment: Activity at HIV1 reverse transcriptase measured after 30 mins; in short: as §1
[5] = Half life in PHA-stimulated human PBMC after 12 hrs by LC-MS analysis; assay type: ADME, cell-based
[6] = biological target: Human immunodeficiency virus type 1 reverse transcriptase (Human immunodeficiency virus 1) (UniProt Q72547); experiment: Selectivity, ratio of Kpol to Kd for dGTP to Kpol to Kd for compound at HIV1 reverse transcriptase; in short: as §1
PBMC = experiment: Drug level in PHA-stimulated human PBMC measured per 10^6 cells at 10 uM after 12 hrs by LC-MS analysis; assay type: ADME, cell-based
In short: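 PHA-stimulated human PBMC (24-30 × 10⁶ cells) exposed to a range of nucleoside concentrations for 12 h at 37°C in 5% CO2. […] Triphosphate reported in pmol/10⁶ cells. At least three experiments, mean ± SD.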

[7] = biological target: Human immunodeficiency virus type 1 reverse transcriptase (Human immunodeficiency virus 1) (UniProt Q72547); experiment: Selectivity, ratio of Kpol to Kd for TTP to Kpol to Kd for compound at HIV1 reverse transcriptase; in short: as §1
[8] = biological target: Human immunodeficiency virus type 1 reverse transcriptase (Human immunodeficiency virus 1) (UniProt Q72547); experiment: Selectivity, ratio of Kpol to Kd for dCTP to Kpol to Kd for compound at HIV1 reverse transcriptase; in short: as §1
[9] = test system: Human immunodeficiency virus 1; experiment: Antiviral activity against HIV1 infected in human HeLa P4/R5 cells assessed as inhibition of viral replication; assay type: functional, organism-based; settings: Human immunodeficiency virus 1, HeLa
In short: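 Single-cycle assay in P4/R5 HeLa cells carrying an HIV LTR-driven, Tat-activated β-galactosidase gene. Cells kept in phenol red-free DMEM with 10% FBS and 0.5 μg/ml puromycin. Virus stock titred on these cells by threefold endpoint dilution (Reed-Muench). At least three independent experiments.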

[10] = test system: Human immunodeficiency virus 1; experiment: Antiviral activity against HIV1 infected in human MT2 cells assessed as inhibition of viral replication; assay type: functional, organism-based; settings: Human immunodeficiency virus 1, MT2
[11] = test system: Human immunodeficiency virus 1; experiment: Antiviral activity against HIV1 infected in human PBMC assessed as inhibition of viral replication; assay type: functional, organism-based
In short: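 PBMC from healthy seronegative donors, isolated on a Ficoll-Hypaque gradient and stimulated with PHA for 2-3 days before infection. At least three independent experiments.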

Compound | Ratio [1] [µM⁻¹ s⁻¹] | Kd [2] [µM] | Activity [4] [s⁻¹] | other results
C[C@H](Cn1cnc2c(N)ncnc21)OCP(=O)(O)OP(=O)(O)OP(=O)(O)O | 1.4 | 4.3 | 6.2 | Selectivity ratio [3]: 5.3
[N-]=[N+]=N[C@H]1C[C@H](n2cnc3c(N)ncnc32)O[C@@H]1COP(=O)(O)OP(=O)(O)OP(=O)(O)O | 10.2 | 2.3 | 23.2 | Selectivity ratio [3]: 0.7
[N-]=[N+]=N[C@H]1C[C@H](n2cnc3c(=O)[nH]c(N)nc32)O[C@@H]1COP(=O)(O)OP(=O)(O)OP(=O)(O)O | 1.7 | 2.8 | 4.8 | half-life [5]: 8.9 h; Selectivity ratio [6]: 1.1
Nc1ncnc2c1ncn2[C@H]1C[C@H](O)[C@@H](COP(=O)(O)OP(=O)(O)OP(=O)(O)O)O1 | 7.6 | 3.2 | 24.4 | 
[N-]=[N+]=N[C@H]1C[C@H](n2cnc3c(=O)[nH]c(N)nc32)O[C@@H]1CO |  |  |  | Drug uptake (PBMC): 0.2 pmol
Cc1cn([C@H]2C[C@H](N=[N+]=[N-])[C@@H](COP(=O)(O)OP(=O)(O)OP(=O)(O)O)O2)c(=O)[nH]c1=O | 4.4 |  | 8.8 | Selectivity ratio [7]: 1
Nc1ccn([C@@H]2CS[C@H](COP(=O)(O)OP(=O)(O)OP(=O)(O)O)O2)c(=O)n1 | 0.06 |  | 0.023 | Selectivity ratio [8]: 17.8
Nc1ccn([C@H]2C[C@H](O)[C@@H](COP(=O)(O)OP(=O)(O)OP(=O)(O)O)O2)c(=O)n1 | 1.1 |  | 1.2 | 
Nc1nc(=O)c2ncn([C@H]3C=C[C@@H](COP(=O)(O)OP(=O)(O)OP(=O)(O)O)C3)c2[nH]1 (single isomer, unassigned) [CARBOVIR 5'-TRIPHOSPHATE, (-)-] | 0.16 | 4 | 0.6 | Selectivity ratio [6]: 11.2
Nc1nc(NC2CC2)c2ncn([C@H]3C=C[C@@H](CO)C3)c2n1 [ABACAVIR SULFATE] |  |  |  | IC50 [9]: 6.2 µM; IC50 [10]: 4.8 µM; IC50 [11]: 0.91 µM
Nc1ncnc2c1ncn2[C@H]1CC[C@@H](COP(=O)(O)OP(=O)(O)OP(=O)(O)O)O1 [DDA-TRIPHOSPHATE] | 1 | 5.3 | 5.4 | Selectivity ratio [3]: 7.5
